Experimental data: paper PMC8103725 (FASEB BioAdvances, 2021)
Values belong to the compound of their own block, whether it stands above or below them.

Assays:
[1] = target: HEG1–KRIT1 interaction (EGFP‐KRIT1 FERM domain binding to HEG1 cytoplasmic tail on beads) (Homo sapiens, UniProt O00522); experiment: Flow cytometry bead assay for the HEG1–KRIT1 FERM domain interaction; conditions: for inhibition of the HEG1–KRIT1 interaction: result in words
[2] = system: PARD3 binding to HEG1 cytoplasmic tail; experiment: PARD3 pulldown assay with HEG1 matrix; design: species or system human; conditions: HUVEC lysates, 35 μM compound
Summary of the method: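 Clarified lysate (600 μg) was rotated overnight at 4°C with 20 μL neutravidin agarose carrying HEG1 wild‑type (1274–1381) or ΔYF (1274–1379) tail. Incubations contained DMSO, 35 μM test compound or 35 μM 2‑hydroxy‑1‑naphthoic acid. After three washes, bound PARD3 was detected by SDS–PAGE immunoblot with rabbit polyclonal anti‑PARD3.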

hCMEC/D3 cells [3] = experiment: qPCR of KLF4 and KLF2 mRNA in hCMEC/D3 cells; type: cell-based, human; conditions: 50 μM, 4 h
Summary of the method: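 Test compound came from a 10 mM DMSO stock, rotated 30 min at RT before use. hCMEC/D3 cells (passages 30–37, collagen‑coated, EGM‑2 MV, 37°C/5% CO2) were treated at the indicated doses (12 h dose–response) or over a time course, versus DMSO. RNA was extracted with TRIzol, and 1 µg was reverse‑transcribed with SuperScript III. qPCR used actin normalization and 2−ΔΔCT. Results are relative to vehicle ± SEM: n=3 t test, or n=4 one‑way ANOVA.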

hCMEC/D3 cells [4] = experiment: Propidium iodide staining, cell viability; type: cell-based, human; conditions: 50 μM, 24 h, vs vehicle
Summary of the method: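 hCMEC/D3 cells were treated with test compound or the same DMSO concentration, then resuspended in PBS with 1% BSA and stained with propidium iodide. Samples were analysed by flow cytometry, counting PI‑positive cells as dead. Results are percentage viable cells ± SEM, n=3, one‑way ANOVA.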

HUVEC = experiment: Genome‐wide RNA sequencing of HUVEC; type: cell-based, human; conditions: same conditions as HKi2, vs vehicle; data not shown
Summary of the method: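 HUVEC (passages 4–7) were grown on fibronectin in complete EGM‑2 at 37°C, 5% CO2, then given 75 μM test compound or DMSO for 24 h. Only RNA with RIN >8 was used; 400 ng went into TruSeq stranded mRNA libraries. Libraries were sequenced on HiSeq2500 (SR100, 30 million reads), mapped to GRCh release 96 with Hisat2, and analysed for differential expression with EdgeR.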

[5] = system: klf2a expression in arterial and venous endothelium; experiment: Zebrafish klf2a reporter Tg; type: in vivo; conditions: 4 μM, 4 h from 26 hpf
Summary of the method: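 Tg(klf2a:H2B‑EGFP);Tg(kdrl:mCherry) embryos were exposed to test compound dissolved in fish egg water. At 30 hpf they were paralysed with tricaine and imaged by confocal microscopy. Nuclear EGFP intensity in vasculature was measured on nuclei outlined through Z, seven nuclei per embryo. Each experiment used two treated and two control embryos; two independent experiments were analysed.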

hCMEC/D3 cells [6] = experiment: Western blot of pAkt‐S473 and total Akt in hCMEC/D3 cells; type: cell-based, human; conditions: for effect on Akt phosphorylation induced by HKi2: with HKi2 50 μM, MK‐2206 20 μM, LY294002 10 μM
Summary of the method: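 hCMEC/D3 cells were treated with 50 μM test compound or DMSO and washed twice in ice‑cold HBSS. They were lysed in RIPA (50 mM Tris pH 7.5, 150 mM NaCl, 1% NP‑40, 0.5% deoxycholate, 0.1% SDS, 2 mM EDTA, 50 mM NaF) with protease/phosphatase inhibitors and 1 mM Na3VO4. Lysates were spun at 20,000xg for 15 min at 4°C, resolved on 4–12% gels, and immunoblotted for phospho‑Akt Ser473 (1:250) and total Akt. Data are mean ± SEM.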

[7] = Aqueous solubility in assay buffer; type: physicochemical; conditions: assay buffer conditions

Sequence of HEG1–KRIT1 interaction (EGFP‐KRIT1 FERM domain binding to HEG1 cytoplasmic tail on beads) (O00522 417-736): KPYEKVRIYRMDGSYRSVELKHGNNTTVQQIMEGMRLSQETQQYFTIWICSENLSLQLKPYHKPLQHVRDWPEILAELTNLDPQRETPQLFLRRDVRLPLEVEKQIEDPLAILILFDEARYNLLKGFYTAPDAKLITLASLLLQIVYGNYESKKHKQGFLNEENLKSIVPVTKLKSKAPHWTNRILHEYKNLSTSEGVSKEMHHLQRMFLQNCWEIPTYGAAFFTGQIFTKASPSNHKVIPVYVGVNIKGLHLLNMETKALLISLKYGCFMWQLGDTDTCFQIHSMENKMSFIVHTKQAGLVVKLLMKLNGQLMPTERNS

SMILES: O=C(O)c1c(O)ccc2ccccc12 [Compound 9, 2‐hydroxy‐1‐naphthoic acid]
inhibition of the HEG1–KRIT1 interaction [1]: does not block KRIT1 binding to HEG1
PARD3 binding to HEG1 [2]: no effects
KLF2 mRNA levels (hCMEC/D3 cells [3]): did not elevate
KLF4 mRNA levels (hCMEC/D3 cells [3]): did not elevate
cell viability (hCMEC/D3 cells [4]): no statistical difference
effects on HUVECs gene expression by RNA‐Seq (HUVEC): no significant effects
nuclear EGFP (klf2a reporter) in arterial and venous endothelium [5]: no effects
Akt phosphorylation (pAkt‐S473) (hCMEC/D3 cells [6]; 50 μM, 4 h): did not elevate Akt activity

SMILES: O=c1cc(N2CCOCC2)oc2c(-c3ccccc3)cccc12 [LY294002]
effect on Akt phosphorylation induced by HKi2 (hCMEC/D3 cells [6]): prevented an increase in Akt signaling

SMILES: NC1(c2ccc(-c3nc4ccn5c(=O)[nH]nc5c4cc3-c3ccccc3)cc2)CCC1 [MK‐2206]
effect on Akt phosphorylation induced by HKi2 (hCMEC/D3 cells [6]): prevent the increase in Akt phosphorylation

The remaining lines, values ahead:

inhibition of the HEG1–KRIT1 interaction [1]: moderate inhibition activity
SMILES: O=Cc1cc(-c2ccccc2)ccc1O [Compound 6]

inhibition of the HEG1–KRIT1 interaction [1]: no inhibition
SMILES: O=Cc1nccc2ccccc12 [Compound 8]

IC50 ([1]; IC50, competition, 70 nM EGFP‐KRIT1 FERM domain, 150 nM HEG1 on the beads): ~10 µM
aqueous solubility [7]: poor solubility
SMILES: CC(NC(=O)c1ccccc1/N=C/c1c(O)ccc2ccccc12)c1ccccc1 (centres unmarked) [HKi1, Sirtinol]
